In ChEMBL document CHEMBL4400568, “The design of 1,4-naphthoquinone derivatives and mechanisms underlying apoptosis induction through ROS-dependent MAPK/Akt/STAT3 pathways in human lung cancer cells” (Bioorg Med Chem, 2019):
Each block holds one compound with its values, some of them ahead of it. Activity calls are given as the source filed them. The calls are words filed in the database; no cut-off is given here.

Tests used:
A549 [1] = assay: Modulation of ERK in human A549 cells assessed as increase in cleaved caspase-3 measured after 24 hrs in presence of ERK inhibitor-FR180204 by Western blot analysis; assay type: cell-based
Method in brief: (§1)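 A549 cells pre-incubated for 30 min with 12.1 μM kinase inhibitor: SB203580 (p38), SP600125 (JNK), FR180204 (ERK) or LY10249 (Akt). Compound treatment followed for 24 h. Lysates (30 μg protein) analysed by 12% SDS-PAGE and nitrocellulose immunoblot with HRP detection. Three independent experiments, mean ± SD.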

A549 [2] = assay: Induction of apoptosis in human A549 cells assessed as early apoptotic cells at 3 uM in presence of NAC by Annexin V-FITC/propidium iodide staining-based flow cytometric analysis (reference value: 5.31%); assay type: functional
A549 [3] = assay: Induction of apoptosis in human A549 cells assessed as early apoptotic cells at 3 uM after 3 hrs by Annexin V-FITC/propidium iodide staining-based flow cytometric analysis (reference value: 2.73%); assay type: functional
[4] = target: RAC-alpha serine/threonine-protein kinase (Homo sapiens) (UniProt P31749); assay: Modulation of AKT in human A549 cells assessed as decrease in cyclinD1 levels measured after 24 hrs in presence of Akt inhibitor-LY10249 by Western blot analysis; assay type: cell-based; method in brief: as §1
Chain of RAC-alpha serine/threonine-protein kinase (Homo sapiens) (P31749 whole entry): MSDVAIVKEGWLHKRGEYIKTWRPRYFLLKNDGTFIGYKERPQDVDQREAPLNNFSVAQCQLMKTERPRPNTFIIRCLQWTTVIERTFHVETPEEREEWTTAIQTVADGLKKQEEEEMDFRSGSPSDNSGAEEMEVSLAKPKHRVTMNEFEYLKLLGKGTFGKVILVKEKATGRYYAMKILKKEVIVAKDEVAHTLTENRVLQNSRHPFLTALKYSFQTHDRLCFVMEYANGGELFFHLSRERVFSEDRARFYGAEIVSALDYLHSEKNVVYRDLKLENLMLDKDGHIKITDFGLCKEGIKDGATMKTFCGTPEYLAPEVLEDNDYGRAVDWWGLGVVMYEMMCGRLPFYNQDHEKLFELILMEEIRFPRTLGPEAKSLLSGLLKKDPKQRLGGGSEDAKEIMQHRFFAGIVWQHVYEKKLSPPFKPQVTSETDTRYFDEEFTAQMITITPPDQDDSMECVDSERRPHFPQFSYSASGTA

A549 [5] = assay: Cell cycle arrest in human A549 cells assessed as increase in p21 levels at 3 uM by Western blot analysis; assay type: functional, cell-based; details: TDE = time-dependent effect
Method in brief: (§2)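 A549 cells exposed to 3 μM for 3, 6, 12 or 24 h; where NAC is used, 10 mM NAC is added 30 min before 24 h treatment. Lysate protein (30 μg) is run on 12% SDS-PAGE, blotted to nitrocellulose, blocked in 5% milk, primary antibody overnight at 4°C, then HRP anti-IgG. β-actin loading control; densitometry; three independent experiments, mean ± SD.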

A549 [6] = assay: Induction of ROS generation in human A549 cells at 3 uM by DCFH-DA staining-based flow cytometric analysis; assay type: functional, cell-based; details: TDE = time-dependent effect
Method in brief: (§3)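 A549 cells loaded with DCFH-DA (10 μM per legend) for 30 min, then exposed to 3 μM at 37°C for 3, 6, 12 or 24 h. After two PBS washes, intracellular fluorescence is quantified by flow cytometry. Three independent experiments, mean ± SD.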

A549 [7] = assay: Cell cycle arrest in human A549 cells assessed as accumulation of cells at G1 phase at 3 uM by propidium iodide staining-based flow cytometric analysis; assay type: functional; details: TDE = time-dependent effect
[8] = target: RAC-alpha serine/threonine-protein kinase (Homo sapiens) (UniProt P31749); assay: Modulation of AKT in human A549 cells assessed as decrease in CDK6 levels measured after 24 hrs in presence of Akt inhibitor-LY10249 by Western blot analysis; assay type: cell-based; method in brief: as §1
[9] = target: MAP kinase p38 (Homo sapiens) (UniProt O15264+Q15759+Q16539+P53778); assay: Activation of p38 phosphorylation in human A549 cells at 3 uM after 3 to 24 hrs by Western blot analysis; assay type: cell-based; method in brief: as §2
A549 [10] = assay: Induction of ROS generation in human A549 cells assessed as intracellular ROS level at 3 uM after 6 hrs by DCFH-DA staining-based flow cytometric analysis (reference value: 51.8%); assay type: functional; method in brief: as §3
A549 [11] = assay: Cell cycle arrest in human A549 cells assessed as increase in p27 levels at 3 uM by Western blot analysis; assay type: functional, cell-based; details: TDE = time-dependent effect; method in brief: as §2
[12] = Cytotoxicity against human QSG7701 cells assessed as reduction in cell viability after 24 hrs by MTT assay; assay type: cell-based
Method in brief: (§4)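 Log-phase cells seeded at 1 × 10⁴ per well. Lung cancer lines (A549, NCI-H23, NCI-H460) and normal lines (IMR-90, QSG-7701, HEK-293A) each exposed to 1, 3, 10, 30 and 100 μM for 24 h. MTT (5 mg/mL stock) added for 2 h at 37°C, formazan dissolved in DMSO, absorbance read at 490 nm. Three independent experiments, mean ± SD.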

[13] = target: RAC-alpha serine/threonine-protein kinase (Homo sapiens) (UniProt P31749); assay: Inhibition of AKT phosphorylation in human A549 cells at 3 uM measured after 24 hrs in presence of NAC by Western blot analysis; assay type: cell-based
Method in brief: (§5)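 A549 cells pretreated with 10 mM NAC for 30 min, then exposed to compound for 24 h. Lysate protein (30 μg) resolved on 12% SDS-PAGE and transferred to nitrocellulose. Probed with primary antibodies overnight at 4°C, then HRP secondary. Band densities from three independent experiments, mean ± SD.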

A549 [14] = assay: Inhibition of ERK in human A549 cells assessed as decrease in STAT3 phosphorylation at 3 uM after 24 hrs in presence of NAC by Western blot analysis; assay type: cell-based; method in brief: as §5
A549 [15] = assay: Inhibition of ERK phosphorylation in human A549 cells at 3 uM after 3 to 24 hrs by Western blot analysis; assay type: cell-based
Method in brief: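 A549 cells exposed to 3 μM for 3, 6, 12 or 24 h. Lysate protein (30 μg) run on 12% SDS-PAGE and blotted to nitrocellulose. Membranes blocked in 5% skim milk, primary antibodies at 4°C overnight, then HRP anti-IgG secondary for 1 h at room temperature. β-actin was the internal control. Bands quantified by densitometry; three independent experiments, mean ± SD.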

A549 [16] = assay: Cytotoxicity against human A549 cells assessed as reduction in cell viability after 24 hrs by MTT assay; assay type: functional, cell-based; details: A549, 24 h; method in brief: as §4
NCI-H460 = assay: Cytotoxicity against human NCI-H460 cells assessed as reduction in cell viability after 24 hrs by MTT assay; assay type: functional, cell-based; method in brief: as §4
A549 [17] = assay: Induction of ROS generation in human A549 cells assessed as intracellular ROS level at 3 uM after 24 hrs by DCFH-DA staining-based flow cytometric analysis (reference value: 51.8%); assay type: functional; method in brief: as §3
A549 [18] = assay: Induction of apoptosis in human A549 cells assessed as nuclear condensation at 3 uM by Annexin V-FITC/propidium iodide staining-based flow cytometric analysis; assay type: functional, cell-based; details: TDE = time-dependent effect
Method in brief: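 A549 cells seeded at 1 × 10⁵ cells/well, exposed to 3 μM for 3, 6, 12 and 24 h. Then incubated in binding buffer and stained with Annexin V-FITC and PI for 20 min in the dark. Apoptotic cells were scored by fluorescence microscopy and flow cytometry. Three independent experiments, mean ± SD.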

IMR-90 = assay: Cytotoxicity against human IMR90 cells assessed as reduction in cell viability after 24 hrs by MTT assay; assay type: cell-based; details: imr-90, 24 h; method in brief: as §4
A549 [19] = assay: Induction of apoptosis in human A549 cells assessed as late apoptotic cells at 3 uM in presence of NAC by Annexin V-FITC/propidium iodide staining-based flow cytometric analysis (reference value: 0.22%); assay type: functional
A549 [20] = assay: Cell cycle arrest in human A549 cells assessed as accumulation of cells at G1 phase at 3 uM after 3 hrs by propidium iodide staining-based flow cytometric analysis (reference value: 57.65%); assay type: functional
A549 [21] = assay: Induction of apoptosis in human A549 cells assessed as late apoptotic cells at 3 uM after 24 hrs by Annexin V-FITC/propidium iodide staining-based flow cytometric analysis (reference value: 4.52%); assay type: functional
A549 [22] = assay: Cell cycle arrest in human A549 cells assessed as accumulation of cells at G2 phase at 3 uM after 6 hrs by propidium iodide staining-based flow cytometric analysis (reference value: 24.02%); assay type: functional
A549 [23] = assay: Induction of apoptosis in human A549 cells assessed as increase in cleaved PARP expression at 3 uM by Western blot analysis; assay type: functional, cell-based; details: TDE = time-dependent effect; method in brief: as §2

Activity [4]: Active | Activity [8]: Active | Activity [9]: Active | inhibition [13]: inactive
SMILES: CCCCCCCCCS(=O)(=O)C12OC1C(=O)c1c(OC)ccc(OC)c1C2=O (stereo not given)
Activity (A549 [1]): Active | Activity (A549 [2]): 15.06% | Activity (A549 [3]): 8.15% | Activity (A549 [5]): Tde | Activity (A549 [6]): Tde | Activity (A549 [7]): Tde | Activity (A549 [10]): 59.58% | Activity (A549 [11]): Tde | Activity [12]: Non-Toxic | inhibition (A549 [14]): inactive | inhibition (A549 [15]): Active | IC50 (A549 [16]): 7.54 µM | Activity (NCI-H460): Active | Activity (A549 [17]): 70.81% | Activity (A549 [18]): Tde | Activity (IMR-90): Non-Toxic | Activity (A549 [19]): 3.03% | Activity (A549 [20]): 61.21% | Activity (A549 [21]): 1.89 - 12.93% | Activity (A549 [22]): 22.02% | Activity (A549 [23]): Tde

Activity [4]: Active | Activity [8]: Active | Activity [9]: Active | inhibition [13]: inactive
SMILES: CCCS(=O)(=O)C12OC1C(=O)c1c(OC)ccc(OC)c1C2=O (stereo not given)
Activity (A549 [1]): Active | Activity (A549 [2]): 17.94% | Activity (A549 [3]): 13.29% | Activity (A549 [5]): Tde | Activity (A549 [6]): Tde | Activity (A549 [7]): Tde | Activity (A549 [10]): 60.04% | Activity (A549 [11]): Tde | Activity [12]: Non-Toxic | inhibition (A549 [14]): inactive | inhibition (A549 [15]): Active | IC50 (A549 [16]): 2.59 µM | Activity (NCI-H460): Active | Activity (A549 [17]): 76.35% | Activity (A549 [18]): Tde | Activity (IMR-90): Non-Toxic | Activity (A549 [19]): 2.67% | Activity (A549 [20]): 60.85% | Activity (A549 [21]): 6.31 - 8.05% | Activity (A549 [22]): 18.26% | Activity (A549 [23]): Tde
